Assays:
[1] = target: T1, human TLR7 (Homo sapiens, UniProt Q9NYK1); assay: SEAP reporter assay in HEK-Blue hTLR7 cells; assay type: cell-based
T1 sequence (Q9NYK1 27-1049): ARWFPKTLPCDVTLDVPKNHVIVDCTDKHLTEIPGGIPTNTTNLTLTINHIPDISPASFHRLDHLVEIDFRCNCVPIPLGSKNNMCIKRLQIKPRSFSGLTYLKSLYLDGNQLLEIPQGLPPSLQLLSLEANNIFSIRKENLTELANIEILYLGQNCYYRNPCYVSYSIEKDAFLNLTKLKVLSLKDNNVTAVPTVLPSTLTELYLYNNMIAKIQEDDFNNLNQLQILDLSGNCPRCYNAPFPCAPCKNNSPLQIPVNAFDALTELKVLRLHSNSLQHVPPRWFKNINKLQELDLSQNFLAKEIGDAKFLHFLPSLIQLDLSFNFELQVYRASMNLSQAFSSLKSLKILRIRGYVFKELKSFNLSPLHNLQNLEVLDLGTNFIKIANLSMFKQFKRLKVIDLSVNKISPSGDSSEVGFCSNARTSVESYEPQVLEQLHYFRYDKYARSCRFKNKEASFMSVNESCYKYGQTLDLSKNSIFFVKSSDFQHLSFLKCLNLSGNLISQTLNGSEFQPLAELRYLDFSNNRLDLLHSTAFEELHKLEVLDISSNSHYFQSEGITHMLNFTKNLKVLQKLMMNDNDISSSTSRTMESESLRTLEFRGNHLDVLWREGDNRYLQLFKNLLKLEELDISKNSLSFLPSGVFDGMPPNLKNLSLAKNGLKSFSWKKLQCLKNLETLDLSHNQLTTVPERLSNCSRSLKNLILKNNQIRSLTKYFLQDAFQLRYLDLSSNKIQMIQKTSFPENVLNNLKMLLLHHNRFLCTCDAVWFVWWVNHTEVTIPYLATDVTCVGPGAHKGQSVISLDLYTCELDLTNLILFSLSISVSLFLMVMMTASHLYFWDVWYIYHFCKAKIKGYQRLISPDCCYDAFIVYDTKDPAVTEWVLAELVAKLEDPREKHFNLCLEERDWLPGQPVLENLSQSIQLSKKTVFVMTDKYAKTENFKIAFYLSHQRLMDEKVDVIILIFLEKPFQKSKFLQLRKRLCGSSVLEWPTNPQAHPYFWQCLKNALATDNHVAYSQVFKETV
In short: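 HEK-Blue hTLR7 cells (stable human TLR7 with SEAP reporter) were plated at 5 × 10^5 cells/mL in DMEM with 10% heat-inactivated FBS. They were treated with R848 and varying test compound concentrations at 37 °C for 20–24 h. Medium was mixed with QUANTI-Blue, incubated at 37 °C for about 30 min, and read at 620 nm. R848-only = 100% activation; untreated = 0%.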

[2] = tested on: TLR1/2/6; assay: Specificity test in HEK-Blue TLR-overexpressing cells, TLR1/2/6; assay type: cell-based, human; settings: 5 μM S-1, HEK-Blue TLR cells, TLR-specific agonists

IC50 [1]: 790 ± 270 nM
Compound: O=C(c1ccc(Cl)cc1)N1CCN(c2ccc([N+](=O)[O-])c3ncccc23)CC1 [Compound S1]
inhibition of TLR1/2/6 [2]: no obvious inhibition
